# Test results taken from paper PMC10333676 (Redox Biology, 2023).
# How the values were obtained:
# [1] = target: T1, Mutant Magnetospirillum gryphiswaldense cereblon isoform 4 (MsCI4^WW/FF) (Magnetospirillum gryphiswaldense, UniProt A4TVL0, W36F/W59F); assay: FRET-based competitive binding assay
# T1 sequence (A4TVL0 1-124 W36F/W59F): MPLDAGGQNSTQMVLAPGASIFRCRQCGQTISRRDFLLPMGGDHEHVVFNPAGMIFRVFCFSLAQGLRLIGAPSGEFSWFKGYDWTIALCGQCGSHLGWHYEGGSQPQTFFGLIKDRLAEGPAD
# Summary of the method: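 Competitive FRET binding used mutant cereblon isoform 4 (MsCI4WW/FF) with the reporter ligand MANT-uracil. Buffer was 20 mM Tris pH 7.5, 150 mM NaCl, 5 mM 2-mercaptoethanol, final DMSO ≤0.02%. Tryptophan was read at ex 295/em 350 nm and FRET emission at 440 nm. Ligands were titrated to reduce the FRET signal, with MANT-uracil autofluorescence as blank and thalidomide as positive control; triplicates.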
# KEAP1 [2] = target: KEAP1 (Homo sapiens, UniProt Q14145); assay: KEAP1 degradation in HepG2 cells by western blotting; format: cell-based; conditions: for reduction of KEAP1 level: HepG2, 1 μM, 6 h
# Summary of the method: (§1)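 CRBN-knockdown HepG2 clones were made with pGIPZ lentiviral shRNA (virus from transfected HEK293T, with 5 μg/mL polybrene) and GFP-FACS sorting. Lysates were western blotted and densitometry came from three independent experiments.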
# [3] = target: T1, Mutant Magnetospirillum gryphiswaldense cereblon isoform 4 (MsCI4^WW/FF); conditions: read-out: published Kd of MANT-uracil to MsCI4^WW/FF; cited from earlier work
# KEAP1 [4] = target: T2, KEAP1 (Mus musculus, UniProt Q9Z2X8); assay: KEAP1 degradation in AML12 cells by western blotting; format: cell-based
# Summary of the method: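 AML12 cells got test compound for 24 h over a concentration series (DC50/Dmax) or 100 nM over a time course (DT50). Co-treatments: MG132 5 μM with 100 or 300 nM for 4 h; CQ 20 μM for 18 h, then 100 or 300 nM for 6 h; pomalidomide or TD-165 1 μM for 3 h, then 100 nM for 6 h. KEAP1 was read by western blot (RIPA, SDS-PAGE, PVDF, ECL) with densitometry from three independent experiments.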
# KEAP1 [5] = target: T2, KEAP1; assay: KEAP1 degradation in primary mouse hepatocytes by western blotting; format: cell-based; conditions: 1 to 1000 nM, 24 h
# Summary of the method: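 Primary hepatocytes from male C57BL6/N mice were collagenase-perfused and plated in medium 199 with 10% FBS, 10 nM dexamethasone and 23 mM HEPES. […] KEAP1 was read by western blot. DC50 and Dmax came from densitometry of three independent experiments.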
# NRF2 [6] = assay: Nuclear translocation of NRF2 in AML12 cells; format: cell-based, mouse
# Summary of the method: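 Nuclear fractionation: AML12 cells got test compound 300 nM for indicated times. Cells were pelleted (4000 G, 4 °C), extracted in nuclear buffer, frozen, then spun at 15,000 G for 20 min. Fractions were BCA-quantified and western blotted (GAPDH cytosolic, Lamin B nuclear loading controls), with densitometry from three independent experiments. Immunofluorescence: 100 or 300 nM for 3 h, 4% PFA, 0.1% Triton X-100, NRF2 stain, DAPI, confocal imaging.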
# NRF2 [7] = assay: Nuclear translocation of NRF2 in HepG2 cells; format: cell-based, human
# [8] = tested on: HMOX1, NQO1, GCLC and GCLM (the target genes of NRF2); assay: NRF2 target gene expression by qRT-PCR in AML12 cells; format: cell-based, mouse; conditions: AML12, 100 nM
# Summary of the method: (§2)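 Cells got test compound 100 nM for indicated times. RNA was extracted with TRIzol, reverse-transcribed, and HMOX1, NQO1, GCLC and GCLM were quantified by qRT-PCR. Values were normalized to GAPDH and expressed as relative levels by ΔΔCt.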
# [9] = tested on: HMOX1, NQO1, GCLC and GCLM (the target genes of NRF2); assay: NRF2 target gene expression by qRT-PCR in HepG2 cells; format: cell-based, human; conditions: HepG2, 100 nM
# Summary of the method: as §2
# AML12 cells [10] = assay: APAP-induced loss of cell viability; format: cell-based, mouse; conditions: AML12, APAP 15 mM, 24 h, MTT
# AML12 cells [11] = assay: APAP-induced ROS generation; format: cell-based, mouse; conditions: AML12, APAP 5 mM, 4 h, 300 nM of SD2267
# Summary of the method: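 AML12 mouse hepatocytes (DMEM/F-12, 10% FBS, ITS-pyruvate, dexamethasone 40 ng/mL) were seeded and exposed the next day to 5 mM APAP with or without test compound. After 4 h, cells were loaded with 50 μM DCF-DA in serum-free medium for 30 min at 37 °C and washed. Fluorescence was read at ex488/em525.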
# AML12 cells [12] = assay: APAP-induced mitochondrial ROS; format: cell-based, mouse; conditions: AML12, APAP 5 mM, 8 h
# Summary of the method: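 AML12 cells were exposed to 5 mM APAP with or without test compound for 8 h. They were then stained with 5 μM MitoSOX Red (mitochondrial ROS, red fluorescence) or 0.25 μg/mL JC-1 (green monomer fluorescence, rising as membrane potential falls). Intensities were read by flow cytometry; means ± SEMs, n = 3 per group.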
# [13] = tested on: primary mouse hepatocytes; assay: APAP-induced ROS generation; format: cell-based; conditions: 100 nM 6 h before APAP 20 mM
# Summary of the method: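 Primary hepatocytes came from 8–10-week male C57BL6/N mice by collagenase perfusion and were cultured in medium 199 with 10% FBS, 10 nM dexamethasone and 23 mM HEPES. The next day cells got test compound 100 nM for 6 h, then 50 μM DCF-DA (serum-free, 30 min, 37 °C), a wash and 20 mM APAP. Fluorescence (ex488/em525) was read every 20 min for 10 h; n = 4 per group.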
# [14] = In vivo pharmacokinetics in ICR mice; set-up: species or system mouse; conditions: for AUC / AUC(0-t) / Cmax / MRT / half-life: male, ICR, mouse, plasma
# Summary of the method: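 Male ICR mice (7–8 weeks, 30–35 g) received test compound at 3 mg/kg IP or PO. Plasma concentration–time profiles were measured and PK parameters were derived by non-compartmental analysis.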
# C57BL/6 N male mice = assay: Acetaminophen; format: in vivo, mouse
# CRBN = CRBN (Homo sapiens, UniProt Q96SW2); assay: CRBN protein level in HepG2 cells by western blotting; format: cell-based; conditions: HepG2, 100 or 300 nM, 24 h
# Summary of the method: as §1
# [15] = SD2267 3 mg/kg IP 2 h after APAP 250 mg/kg IP, 6 h
# Sequence of KEAP1 (Homo sapiens, UniProt Q14145) (Q14145 whole entry): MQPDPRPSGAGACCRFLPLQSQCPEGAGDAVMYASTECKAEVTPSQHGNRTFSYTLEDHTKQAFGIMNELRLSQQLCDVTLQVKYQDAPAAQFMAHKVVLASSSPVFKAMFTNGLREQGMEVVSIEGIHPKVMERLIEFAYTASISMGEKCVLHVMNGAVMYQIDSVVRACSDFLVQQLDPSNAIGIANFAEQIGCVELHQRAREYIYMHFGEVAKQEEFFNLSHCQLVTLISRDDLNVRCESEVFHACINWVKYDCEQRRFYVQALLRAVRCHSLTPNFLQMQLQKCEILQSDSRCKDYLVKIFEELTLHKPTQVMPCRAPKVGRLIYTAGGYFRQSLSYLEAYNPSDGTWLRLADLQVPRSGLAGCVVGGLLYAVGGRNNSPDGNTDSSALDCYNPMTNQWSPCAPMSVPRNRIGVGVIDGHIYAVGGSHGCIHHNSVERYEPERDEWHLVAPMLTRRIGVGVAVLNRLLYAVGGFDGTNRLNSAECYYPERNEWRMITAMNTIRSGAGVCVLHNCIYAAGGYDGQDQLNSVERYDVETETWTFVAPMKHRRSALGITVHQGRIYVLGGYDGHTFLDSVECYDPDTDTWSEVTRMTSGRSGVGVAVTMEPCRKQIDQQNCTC
# T2 sequence (Q9Z2X8 whole entry): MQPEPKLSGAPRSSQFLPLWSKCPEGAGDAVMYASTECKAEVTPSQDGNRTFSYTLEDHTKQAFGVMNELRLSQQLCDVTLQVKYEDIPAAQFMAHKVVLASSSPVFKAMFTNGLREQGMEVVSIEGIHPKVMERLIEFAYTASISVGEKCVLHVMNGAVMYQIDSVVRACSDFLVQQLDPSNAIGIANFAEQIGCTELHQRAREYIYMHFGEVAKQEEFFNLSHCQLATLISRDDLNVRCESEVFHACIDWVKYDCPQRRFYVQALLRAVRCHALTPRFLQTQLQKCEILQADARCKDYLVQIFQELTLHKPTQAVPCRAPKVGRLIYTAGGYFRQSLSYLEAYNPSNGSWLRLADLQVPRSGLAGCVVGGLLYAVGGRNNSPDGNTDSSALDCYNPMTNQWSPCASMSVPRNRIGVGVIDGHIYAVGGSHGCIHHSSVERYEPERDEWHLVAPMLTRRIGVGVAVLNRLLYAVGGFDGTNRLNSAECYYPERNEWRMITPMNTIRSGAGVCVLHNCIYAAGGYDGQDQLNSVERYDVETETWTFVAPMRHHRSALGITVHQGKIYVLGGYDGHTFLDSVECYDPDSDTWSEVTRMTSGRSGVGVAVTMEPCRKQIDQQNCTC
# Sequence of CRBN (Q96SW2 whole entry): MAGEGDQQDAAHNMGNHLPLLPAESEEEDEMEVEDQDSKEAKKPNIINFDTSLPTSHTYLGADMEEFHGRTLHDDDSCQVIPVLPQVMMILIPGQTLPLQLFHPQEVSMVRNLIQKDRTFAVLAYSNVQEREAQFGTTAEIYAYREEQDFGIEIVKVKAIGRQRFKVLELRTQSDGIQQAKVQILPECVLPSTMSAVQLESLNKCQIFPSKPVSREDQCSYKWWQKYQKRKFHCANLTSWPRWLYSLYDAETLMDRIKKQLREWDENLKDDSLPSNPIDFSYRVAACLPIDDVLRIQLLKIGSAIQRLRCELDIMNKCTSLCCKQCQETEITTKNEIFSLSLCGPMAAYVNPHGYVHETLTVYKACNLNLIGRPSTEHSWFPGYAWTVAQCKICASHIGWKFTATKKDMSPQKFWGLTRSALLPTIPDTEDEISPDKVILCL
smiles,measurement,setting,value
Cc1ccc(C(CC(=O)O)c2cc(OCCCCCCCCNc3ccc4c(c3)C(=O)N(C3CCC(=O)NC3=O)C4=O)c3c(c2)nnn3C)cc1CN1C[C@@H](C)Oc2ccccc2S1(=O)=O (stereo partly drawn) [SD2268],Ki,[1],8150 ± 5710 nM
same,reduction of KEAP1 level,KEAP1 [2],7%
"CNc1ccccc1C(=O)NCCn1ccc(=O)[nH]c1=O [MANT-uracil, 1-(N-2-MANT-imidoethyl)-uracil]",Kd,[3],3300 nM
Cc1ccc(C(CC(=O)O)c2cc(OCCCCNc3cccc4c3C(=O)N(C3CCC(=O)NC3=O)C4=O)c3c(c2)nnn3C)cc1CN1C[C@@H](C)Oc2ccccc2S1(=O)=O (stereo partly drawn) [SD2269],Ki,[1],64.8 ± 13.2 nM
same,reduction of KEAP1 level,KEAP1 [2],no effect
Cc1ccc(C(CC(=O)O)c2cc(OCCCCCCCCNc3cccc4c3C(=O)N(C3CCC(=O)NC3=O)C4=O)c3c(c2)nnn3C)cc1CN1C[C@@H](C)Oc2ccccc2S1(=O)=O (stereo partly drawn) [SD2267],Ki,[1],57.7 ± 17.5 nM
same,Half-life (DT50) of KEAP1,"KEAP1 [2]; HepG2, 100 nM",2.6 h
same,reduction of KEAP1 level,KEAP1 [2],64%
same,Dmax at 0.3 µM,"KEAP1 [2]; HepG2, read-out: maximum degradation efficacy (Dmax)",82.3%
same,DC50,"KEAP1 [2]; read-out: half-maximal degradation concentration (DC50), HepG2, 24 h, 1 to 1000 nM",8.1 nM
same,KEAP1 levels in CRBN knockdown cells,"KEAP1 [2]; shCRBN #10 HepG2, 100 or 300 nM, 24 h",not affected
same,KEAP1 degradation in control cells,"KEAP1 [2]; shCon HepG2, 100 or 300 nM, 24 h",effectively degraded KEAP1
same,Half-life (DT50) of KEAP1,"KEAP1 [4]; AML12, 100 nM",2.2 h
same,KEAP1 degradation under autophagy inhibition by chloroquine,"KEAP1 [4]; AML12, CQ 20 μM 18 h prior to SD2267 100 or 300 nM 6 h",did not abolish
same,KEAP1 degradation in the presence of pomalidomide or TD-165,"KEAP1 [4]; AML12, POM 1 μM or TD-165 1 μM 3 h prior to SD2267 100 nM 6 h",attenuated
same,KEAP1 degradation in the presence of MG132,"KEAP1 [4]; AML12, SD2267 100 or 300 nM, MG132 5 μM, 4 h",could not degrade KEAP1
same,Dmax at 0.3 µM,"KEAP1 [4]; AML12, read-out: maximum degradation efficacy (Dmax)",76.5%
same,DC50,"KEAP1 [4]; read-out: half-maximal degradation concentration (DC50), AML12, 24 h, 1 to 1000 nM",16.8 nM
same,KEAP1 degradation,KEAP1 [5],dose-dependently degraded
same,"Nuclear NRF2 (nuclear fractionation, western blotting)","NRF2 [6]; AML12, 300 nM, within 3 h",significantly upregulated
same,"amount and nuclear localization of NRF2 (immunofluorescence, confocal microscopy)","NRF2 [6]; AML12, 100 or 300 nM, 3 h",increased
same,"Nuclear NRF2 (nuclear fractionation, western blotting)","NRF2 [7]; HepG2, 100 nM, within 3 h",significantly upregulated
same,"amount and nuclear localization of NRF2 (immunofluorescence, confocal microscopy)","NRF2 [7]; HepG2, 100 or 300 nM, 3 h",increased
same,"mRNA expression levels of HMOX1, NQO1, GCLC and GCLM",[8],significantly increased
same,mRNA expression levels of NRF2 target genes,[9],significantly increased
same,cell viability decreased by APAP,AML12 cells [10],significantly recovered
same,APAP-induced increase of DCF-DA fluorescence intensity,AML12 cells [11],significantly attenuated
same,APAP-induced increment of JC-1 green fluorescence intensity,AML12 cells [12],significantly reduced
same,MitoSOX Red fluorescence intensity versus APAP only,AML12 cells [12],significantly lower
same,APAP-induced ROS generation,[13],significantly reduced
same,Tmax,"[14]; PO, 3 mg/kg, mice, n = 3, median with range",80 [60–120] min
same,AUC,"[14]; ip, 3 mg/kg",7800 ng·h/mL
same,AUC(0-t),"[14]; ip, 3 mg/kg",7720 ng·h/mL
same,Cmax,"[14]; ip, 3 mg/kg",1970 ± 870 ng/mL
same,MRT,"[14]; ip, 3 mg/kg",4.83 h
same,half-life,"[14]; ip, 3 mg/kg",3.67 ± 0.283 h
same,AUC,"[14]; po, 3 mg/kg",597 ng·h/mL
same,AUC(0-t),"[14]; po, 3 mg/kg",497 ng·h/mL
same,Cmax,"[14]; po, 3 mg/kg",172 ± 116 ng/mL
same,MRT,"[14]; po, 3 mg/kg",12.1 h
same,half-life,"[14]; po, 3 mg/kg",12.3 ± 1.7 h
same,oral bioavailability,[14]; oral parameters much lower than those of IP,low oral bioavailability
same,KEAP1 protein level in the liver compared to APAP,"C57BL/6 N male mice; 1 mg/kg IP, western blotting, p = 0.08",a trend towards a decrease
same,increase of liver protein level of NRF2 and HO-1 versus APAP-only group,C57BL/6 N male mice; 3 mg/kg IP,significantly greater
same,phosphorylation of JNK induced by APAP in liver,C57BL/6 N male mice; 3 mg/kg IP,significantly reduced
same,hepatic necrosis (HE staining),"C57BL/6 N male mice; 3 mg/kg, 2 h post-treatment after APAP 250 mg/kg",significantly reduced
same,liver GSH to GSSG ratio decreased by APAP,C57BL/6 N male mice; 1 or 3 mg/kg IP,significantly and dose-dependently recovered
same,number of TUNEL-positive cells,"C57BL/6 N male mice; APAP + 3 mg/kg of SD2267, 369 in APAP-treated mice, HPF x400",123 cells per HPF
same,decrease of APAP-induced serum ALT increase,C57BL/6 N male mice; [15],~1.9 fold
same,decrease of APAP-induced serum AST increase,C57BL/6 N male mice; [15],~2.2 fold
same,CRBN degradation,CRBN,not degraded
